The list is not random: actives were taken first. Their share in the collection is about 2.2%.
rRNA inh HTS: inhibitors of bacterial rRNA selective over humanized ribosomes. E. coli WT GFP vs humanized-ribosome RFP mutants, fluorescence, 24 h; active compounds read low; DMSO median 0, no signal -100. GFP signal change (wild-type ribosome), % (no concentration beside the values). hit rate 1.6% among 350,000;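 active means significant combined selectivity score with lowered wild-type GFP, culture density cut under 30%, mutant RFP and density less affected; inactive means any of these conditions unmet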
Cneo AK release: Cryptococcus neoformans lysis via adenylate kinase release. C. neoformans lysis, adenylate kinase release luminescence, 4 h; normalised: neutral wells 0, clomiphene wells 100. lysis activity, % at 15 µM. hit rate 0.2% among 360,000. AID 651654;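 active means mean lysis activity across replicates of at least 80%, whatever share of replicates individually reach that level; inactive means mean lysis activity below 80%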
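Material: C. neoformans cells; Schedule: 4 h static compound exposure, 37 °C, read 1 h post-reagent; Measured by: adenylate kinase release luminescence; Read-out: signal increase indicating cell lysis; Controls: Clomiphene as positive lysis control.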
PglD inh: blocks C. jejuni PglD acetyltransferase activity | hit rate 0.098% among 360,000 | purified PglD enzyme, DTNB colorimetric CoA detection | inhibition, % at 12.5 µM; in the data active means inhibition above about 16%, passing the limit was not always enough
Mot1-301 SUMO: SUMOylation pathway inhibition by Mot1-301 growth rescue. S. cerevisiae Mot1-301 growth rescue, ATP luminescence, 38.5C; percent above DMSO median, 100 means doubled. growth rescue, % at 18.8 µM. hit rate 1% among 320,000. AID 2716;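 active means every valid replicate shows activation above 250% relative to neutral control wells; inactive means the rest, any valid replicate at or below 250%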;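 further: OY570 slx delta 5 strain wells were the positive control but not used for scaling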
Yeast superoxide: yeast age-related superoxide inhibition as caloric restriction mimetic | hit rate 0.18% among 330,000 | AID 2690 | S. cerevisiae aged cells, superoxide DHE fluorescence; active compounds read low | superoxide response (% of plate mean), % at 10 µM;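 active means superoxide response under a set limit, about three screen SD below normal, cut at about 65% in these data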;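 further: yeast aged for seven days with compound at 30 °C before DHE staining; 100% = average MFI of all compound-treated wells on the plate with controls excluded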
* = called active by the depositor; . = no result shown; + = active, no number.

SMILES	rRNA inh HTS	Cneo AK release	PglD inh	Mot1-301 SUMO	Yeast superoxide
CN(CCCC(=O)O)c1ccc(N=Nc2ccc([N+](=O)[O-])cc2)cc1	-31*	.	.	-28	108
O=S(=O)(c1cc(F)ccc1F)N1CCC2(CC1)OCCO2	2	2	9	5	98
COc1cccc2sc(N(CCN(C)C)C(=O)c3ccc4c(c3)CCCC4)nc12	-30*	70	3	-23	87
CCOc1ccc(Br)cc1S(=O)(=O)N1CCCN(C)CC1	9	-1	0	12	119
C[C@H](CO)N1C[C@H](C)[C@H](CN(C)S(=O)(=O)c2ccccc2)Oc2c(NS(=O)(=O)c3ccccc3)cccc2C1=O	2	-1	0	.	.
CC(C)(C)C1CCC(=NNc2nc3ccccc3[nH]2)CC1 (stereo not given)	-23*	.	.	28	104
O=C(COc1ccc(Br)cc1)N1CCc2ccccc2C1	-26*	.	.	71	92
COC(=O)Nc1ccc(Oc2ccccc2)cc1	.	2	-2	278*	108
CCC(=O)Nc1ccc2c(c1)C(=O)N(C)C[C@H](OC)[C@@H](C)CN(C(=O)C1CC1)[C@H](C)CO2	2	-3	2	.	.
COc1cccc2c(=O)c(C(=O)NCc3cccs3)c[nH]c12	.	0	0	.	112
Cc1cc(N2CCN(C)CC2)nc2ccc(NC(=S)N3CCN(c4ccc(F)cc4)CC3)cc12	4	2	1	1	103
CCOC(=O)CN(C(=O)CSc1nnc(CNc2ccc(C)cc2C)o1)c1ccccc1	-23*	1	3	5	93
COc1ccc2c3c(n(C)c2c1)[C@@H](CO)N(C(=O)Nc1ccc(F)cc1)CC31CCN(S(=O)(=O)c2cccs2)CC1	3	.	.	.	.
COc1cc(OC)c(C(=O)O/N=C(\N)c2ccccn2)cc1OC	-1	9	-4	327*	104
CCOc1ccc(-c2nc(-c3cccs3)c(CC(=O)O)s2)cc1OC	-19*	-1	.	-4	127
O=C(NC1CCN(Cc2ccccc2)CC1)C1COc2ccccc2O1 (stereo not given)	.	-6	-1	273*	96
C[C@@H]1CN([C@H](C)CO)C(=O)c2cccc(NC(=O)Nc3ccccc3)c2O[C@H]1CN(C)S(=O)(=O)c1cn(C)cn1	-2	38	-3	.	.
COc1cccc(CN2c3ccc(Br)cc3C(=O)CS2(=O)=O)c1	-37*	-1	-4	8	112
CN1C(=O)c2cc(NC(=O)c3cccc(F)c3)ccc2OC[C@@H]2O[C@H](CC(=O)NC3CCC3)CC[C@H]21	-1	0	19	.	.
COc1cccc(C(=O)/C=C/Nc2ccc(S(=O)(=O)Nc3nc(C)cc(C)n3)cc2)c1	-21*	.	.	-16	96
CCC(=O)Nc1cccc(NC(=S)NC(=O)c2cccc(C)c2)c1	-17*	.	.	-2	99
O=C(NCc1cccs1)c1ccc(CS(=O)(=O)c2ccc(Cl)cc2)o1	.	2	3	-16	108
CCC(=O)N(C)CCc1cc2c(c(OC)c1/C=N/NS(=O)(=O)c1ccc(C)cc1)OCO2	-25*	0	2	52	107
Cc1c(C(=O)NCCSCc2c(F)cccc2Cl)cnn1-c1ccc(F)cc1	-36*	4	-4	13	98
COC(=O)C1=CN(c2ccc(OC)cc2OC)C(N)=C(C#N)C1c1ccc(OC)cc1 (stereo not given)	-26*	.	.	.	.
SMILES	rRNA inh HTS	Cneo AK release	PglD inh	Mot1-301 SUMO	Yeast superoxide
COc1ccccc1/C=C/C(=O)c1ccc(Cl)cc1	.	.	.	.	98
C[C@@H]1CN([C@@H](C)CO)C(=O)c2cc(NC(=O)Nc3ccc(F)cc3)ccc2O[C@@H]1CN(C)C(=O)Nc1ccc(C(F)(F)F)cc1	-9	.	.	.	.
CN(C)CCNc1oc(-c2ccccc2F)nc1C#N	8	1	-3	16	93
CO[C@@H]1CC[C@H]2CCN(C)C(=O)CCCN(C)C(=O)c3cccc(C#N)c3OC[C@@H]1O2	-1	4	0	.	.
CNC[C@@H]1OCCCC[C@H](C)Oc2ccc(NC(=O)Nc3ccc(F)cc3)cc2C(=O)N([C@@H](C)CO)C[C@@H]1C	2	6	2	.	.
NC(=O)NCC#Cc1ccc2c(c1)[C@]1(C(=O)N2)[C@H](C(N)=O)[C@H]2C(=O)O[C@H](c3ccccc3)[C@H](c3ccccc3)N2[C@@H]1c1ccccc1OCCO	.	96*	2	.	.
CNC[C@H]1Oc2ccc(NS(=O)(=O)c3ccc(OC)cc3)cc2CC(=O)N([C@H](C)CO)C[C@H]1C	2	.	.	.	.
Cc1ccc(Cl)c(OCC(=O)OCC(=O)c2ccc[nH]2)c1	0	-2	1	88	87
O=C(O)/C=C/C(=O)Nc1ccc(Cl)cc1C(=O)c1ccccc1	-23*	2	1	-11	103
COc1ccc(/C=C/C(=O)OCC(=O)c2ccc3c(c2)NC(=O)CO3)c(OC)c1	-16	1	0	20	110
Cc1ccc(NC(=O)COC(=O)c2cccnc2Cl)cc1S(=O)(=O)N1CCOCC1	-25*	-1	4	-20	109
CN(C)CCCC1Sc2ccccc2Sc2ccccc21 (stereo not given)	-46*	.	.	-1	108
CCn1cc(C(=O)N[C@H](C)c2ccccc2)c(=O)c2cc(F)c(N3CCN(C)CC3)cc21	.	.	.	815*	105
CO[C@H]1CN(C)C(=O)c2cc(NS(=O)(=O)CC(F)(F)F)ccc2OC[C@@H](C)N(Cc2cccnc2)C[C@@H]1C	1	88*	3	.	.
COc1cccc(C(=O)Nc2ccc3c(c2)C(=O)N(C)[C@@H]2CC[C@@H](CC(=O)NCC(F)(F)F)O[C@@H]2CO3)c1	-5	-4	3	.	.
O=C(CSc1nnc(C2CC2)n1C1CC1)c1cccs1	0	0	2	0	88
Cc1nn(-c2ccccc2)c2nc(N)c(C#N)c(-c3ccc(O)c(O)c3)c12	-57	0	1	195	102
CCCNC(=O)[C@H]1[C@H](CO)[C@H]2Cn3c(cccc3=O)[C@@H]1N2C(=O)Nc1cc(F)ccc1F	2	88*	1	.	.
C[C@H](CO)N1C[C@H](C)[C@H](CN(C)Cc2ccc(C(=O)O)cc2)Oc2ccc(NC(=O)C3CC3)cc2CC1=O	2	44	1	.	.
O=C1c2ccccc2C(c2nnnn2Cc2ccccc2)N1Cc1cccs1 (stereo not given)	-26*	.	.	.	.
CCC(=O)Nc1ccc2c(c1)C(=O)N(C)C[C@H](OC)[C@H](C)CN(CC1CC1)[C@@H](C)CO2	1	8	-2	.	.
C[C@H](CO)N1C[C@H](C)[C@@H](CN(C)C(=O)Cc2ccccc2)OCCCC[C@H](C)Oc2ccc(NC(=O)CCC(F)(F)F)cc2C1=O	1	2	-4	.	.
CCC(=O)Nc1ccc2c(c1)OC[C@@H](C)N(Cc1ccccn1)C[C@@H](C)[C@H](OC)CN(C)C2=O	1	1	18*	.	.
O=C(C[C@@H]1CC[C@H]2[C@@H](COC[C@@H](O)CN2S(=O)(=O)c2ccccc2)O1)N1CCc2ccccc2C1	-6	-6	0	.	.
